From the RNAGym collection of RNA variant scans (doi:10.1002/anie.201605470)

B1: Osa-1-4 twister ribozyme (parent)
chain: CCGCCUAACACUGCCAAUGCCGGUCCCAAGCCCGGAUAAAAGUGGAGGGGGCGG

Variants of: B1
Assay: self-cleavage, relative activity (ratio to wild type); higher = more cleavage; co-transcriptional
Procedure, shortened: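 In vitro transcription at 37 °C for 2 h allowed the twister ribozyme to cleave itself as it was made. Its 54-nucleotide Oryza sativa template had been synthesised with 97 % wild-type base and 1 % of each other base at the 48 positions downstream of the cleavage site. A template-switching oligonucleotide was used for reverse transcription, followed by PCR amplification and deep sequencing. Whether reads carried upstream sequence set the cleavage status, and relative activity is the fraction cleaved normalised to wild type.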

Going from CCGCCUAACUCUGCCAAUGCCGGUCCCAAGCCCGGAUAAAAGUGGAGAGGGCGG [A10U G48A] to CCGCCUAACUCUGCCAAUGCCGGUCCCAAGCCCGGAUAAAAGUGGAGUGGGCGG [A10U G48U], the self-cleavage falls from 0.02 to 0.01.

Going from CCGCCUAACUCUGCCAAUGCCGGUCCCAAGCCCGGAUAAAAGUGGAGCGGGCGG [A10U G48C] to CCGCCUAACUCUGCCAAUACCGGUCCCAAGCCCGGAUAAAAGUGGAGGGGGCGG [A10U G19A], the self-cleavage rises from 0.01 to 0.05.

Going from CCGCCUAACUCUGCCAAUCCCGGUCCCAAGCCCGGAUAAAAGUGGAGGGGGCGG [A10U G19C] to CCGCCUAACUCUGCCAAUUCCGGUCCCAAGCCCGGAUAAAAGUGGAGGGGGCGG [A10U G19U], the self-cleavage rises from 0.01 to 0.02.

First: CCGCCUAACUCUGCCAAUGCCGGUCCCAAGCCCGGAGAAAAGUGGAGGGGGCGG [A10U U37G]
Second: CCGCCUAACUCUGCCAAUGCCGGUCCCAAGCCCGGACAAAAGUGGAGGGGGCGG [A10U U37C]
The self-cleavage of the first is lower: 0.04 for the first, 0.05 for the second.

CCGCCUAACUCUGCCAAUGCCGGUCCCAAGCCCGGAAAAAAGUGGAGGGGGCGG [A10U U37A] and CCGCCUAACUCUGCCAAUGCCGGUCCGAAGCCCGGAUAAAAGUGGAGGGGGCGG [A10U C27G] are the same in self-cleavage: 0.04 for the first, 0.04 for the second.

First: CCGCCUAACUCUGCCAAUGCCGGUCCAAAGCCCGGAUAAAAGUGGAGGGGGCGG [A10U C27A]
Second: CCGCCUAACUCUGCCAAUGCCGGUCCUAAGCCCGGAUAAAAGUGGAGGGGGCGG [A10U C27U]
The self-cleavage of the first is lower: 0.02 for the first, 0.05 for the second.

CCGCCUAACUCUGCCAAUGCCGGUCCCAAGCCCUGAUAAAAGUGGAGGGGGCGG [A10U G34U] and CCGCCUAACUCUGCCAAUGCCGGUCCCAAGCCCCGAUAAAAGUGGAGGGGGCGG [A10U G34C] are the same in self-cleavage: 0.03 for the first, 0.03 for the second.

First: CCGCCUAACUCUGCCAAUGCCGGUCCCAAGCCCAGAUAAAAGUGGAGGGGGCGG [A10U G34A]
Second: CCGCCUAACUCUGCCAAUGCCGGUCCCAAGCCCGGAUAAAAGUGGAUGGGGCGG [A10U G47U]
The self-cleavage of the first is higher: 0.05 for the first, 0.02 for the second.

CCGCCUAACUCUGCCAAUGCCGGUCCCAAGCCCGGAUAAAAGUGGACGGGGCGG [A10U G47C] and CCGCCUAACUCUGCCAAUGCCGGUCCCAAGCCCGGAUAAAAGUGGAAGGGGCGG [A10U G47A] are the same in self-cleavage: 0.02 for the first, 0.02 for the second.

Compared with CCGCCUAACUCUGCCAAUGCCGGUCCCAAGCCCGGAUAAAAGCGGAGGGGGCGG [A10U U43C], CCGCCUAACUCUGCCAAUGCCGGUCCCAAGCCCGGAUAAAAGGGGAGGGGGCGG [A10U U43G] is higher in self-cleavage: 0.03 for the first, 0.59 for the second.

Compared with CCGCCUAACUCUGCCAAUGCCGGUCCCAAGCCCGGAUAAAAGAGGAGGGGGCGG [A10U U43A], CCGCCUAACUCUGCCAAUGCCGGGCCCAAGCCCGGAUAAAAGUGGAGGGGGCGG [A10U U24G] is lower in self-cleavage: 0.79 for the first, 0.01 for the second.

First: CCGCCUAACUCUGCCAAUGCCGGACCCAAGCCCGGAUAAAAGUGGAGGGGGCGG [A10U U24A]
Second: CCGCCUAACUCUGCCAAUGCCGGCCCCAAGCCCGGAUAAAAGUGGAGGGGGCGG [A10U U24C]
The self-cleavage of the first is higher: 0.03 for the first, 0.02 for the second.

Going from CCGCCUAACUCUGCCAAUGCCGGUGCCAAGCCCGGAUAAAAGUGGAGGGGGCGG [A10U C25G] to CCGCCUAACUCUGCCAAUGCCGGUUCCAAGCCCGGAUAAAAGUGGAGGGGGCGG [A10U C25U], the self-cleavage rises from 0.02 to 0.05.

Going from CCGCCUAACUCUGCCAAUGCCGGUACCAAGCCCGGAUAAAAGUGGAGGGGGCGG [A10U C25A] to CCGCCUAACUCAGCCAAUGCCGGUCCCAAGCCCGGAUAAAAGUGGAGGGGGCGG [A10U U12A], the self-cleavage rises from 0.03 to 0.05.

CCGCCUAACUCCGCCAAUGCCGGUCCCAAGCCCGGAUAAAAGUGGAGGGGGCGG [A10U U12C] and CCGCCUAACUCGGCCAAUGCCGGUCCCAAGCCCGGAUAAAAGUGGAGGGGGCGG [A10U U12G] are the same in self-cleavage: 0.02 for the first, 0.02 for the second.

Going from CCGCCUAACUCUGCCAAUGCCGAUCCCAAGCCCGGAUAAAAGUGGAGGGGGCGG [A10U G23A] to CCGCCUAACUCUGCCAAUGCCGCUCCCAAGCCCGGAUAAAAGUGGAGGGGGCGG [A10U G23C], the self-cleavage falls from 0.03 to 0.02.

Going from CCGCCUAACUCUGCCAAUGCCGUUCCCAAGCCCGGAUAAAAGUGGAGGGGGCGG [A10U G23U] to CCGCCUAACUCUGCAAAUGCCGGUCCCAAGCCCGGAUAAAAGUGGAGGGGGCGG [A10U C15A], the self-cleavage rises from 0.01 to 0.03.

First: CCGCCUAACUCUGCUAAUGCCGGUCCCAAGCCCGGAUAAAAGUGGAGGGGGCGG [A10U C15U]
Second: CCGCCUAACUCUGCGAAUGCCGGUCCCAAGCCCGGAUAAAAGUGGAGGGGGCGG [A10U C15G]
The self-cleavage of the first is higher: 0.04 for the first, 0.03 for the second.

Compared with CCGCCUAACUCUUCCAAUGCCGGUCCCAAGCCCGGAUAAAAGUGGAGGGGGCGG [A10U G13U], CCGCCUAACUCUACCAAUGCCGGUCCCAAGCCCGGAUAAAAGUGGAGGGGGCGG [A10U G13A] is higher in self-cleavage: 0 for the first, 0.01 for the second.

Going from CCGCCUAACUCUCCCAAUGCCGGUCCCAAGCCCGGAUAAAAGUGGAGGGGGCGG [A10U G13C] to CCGCCUAACUCUGCCAAUGCCGGUCCCAAGCCCGGAUAAAAGUGAAGGGGGCGG [A10U G45A], the self-cleavage rises from 0.01 to 0.03.

CCGCCUAACUCUGCCAAUGCCGGUCCCAAGCCCGGAUAAAAGUGUAGGGGGCGG [A10U G45U] and CCGCCUAACUCUGCCAAUGCCGGUCCCAAGCCCGGAUAAAAGUGCAGGGGGCGG [A10U G45C] are the same in self-cleavage: 0.02 for the first, 0.02 for the second.

Compared with CCGCCUAACUCUGCCAAUGACGGUCCCAAGCCCGGAUAAAAGUGGAGGGGGCGG [A10U C20A], CCGCCUAACUCUGCCAAUGGCGGUCCCAAGCCCGGAUAAAAGUGGAGGGGGCGG [A10U C20G] is lower in self-cleavage: 0.05 for the first, 0.03 for the second.

Compared with CCGCCUAACUCUGCCAAUGUCGGUCCCAAGCCCGGAUAAAAGUGGAGGGGGCGG [A10U C20U], CCGCCUAACUCUGCCAAUGCCGGUCCCAAGCCCGGAUAAAAGUGGAGGGGGCAG [A10U G53A] is lower in self-cleavage: 0.05 for the first, 0.04 for the second.

First: CCGCCUAACUCUGCCAAUGCCGGUCCCAAGCCCGGAUAAAAGUGGAGGGGGCCG [A10U G53C]
Second: CCGCCUAACUCUGCCAAUGCCGGUCCCAAGCCCGGAUAAAAGUGGAGGGGGCUG [A10U G53U]
The self-cleavage of the first is lower: 0.02 for the first, 0.03 for the second.
